Only some compounds are listed: those with a hit (about 2.9% of all), similar ones and a draw of the others.
DENV2 CPE: DENV2-induced cell death inhibition; DENV2-infected cells, cytopathic effect rescue, plate reader; CPE inhibition, % at 9.99 µM; 350,000 tested, 1.7% active; AID 651640; in the data active means CPE inhibition above about 20%, passing the limit was not always enough; tested in BHK-21 cells;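 further: 0% = median of neutral control wells and 100% = median of positive control wells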
SIRT5 block: blocks human SIRT5 desuccinylation of peptide; Q9NXA8; Purified SirT5, succinyl-peptide AMC, trypsin-coupled fluorescence; inhibition, % at 15 µM; 330,000 tested, 1.1% active; in the data active means inhibition above about 15%
CAL PDZ FP-1: blocks peptide binding to human CAL PDZ domain | Q9HD26 | purified CAL PDZ, TMR-peptide fluorescence polarization, 1 h | inhibition, % at 20 µM | 330,000 tested, 0.02% active;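 active means highest replicate inhibition of at least 40%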;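 further: plate controls were DMSO neutral control wells for no effect and unlabeled competitor peptide control wells for full effect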
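Test system: purified CerCALP PDZ construct; Compound dosing: one concentration, 20 µM compound; Also added: TMR-labelled reporter peptide T*-PRC34 bound in PDZ groove; Read-out: inhibition from polarization loss; Controls: unlabelled peptide and DMSO controls; Signal: FP readout, S and P plane fluorescence; Incubation: 1 h at RT.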
CAL PDZ FP-2: blocks peptide binding to the human CAL PDZ domain; 300,000 tested, 0.92% active; Q9HD26; AID 602252; purified CAL PDZ, TMR-peptide fluorescence polarization, 1 h; inhibition, % at 24.9 µM;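 active means mean inhibition of at least 30% with at least half of replicates also reaching 30%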;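 further: 0% = DMSO neutral control and 100% = excess unlabeled competitor peptide PRC23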
S100A4 inh HTS: inhibitors of human S100A4 binding to myosin IIA peptide | S100A4/TAMRA-MyoIIA peptide fluorescence polarization | inhibition, % at 10.7 µM | 360,000 tested, 0.14% active | AID 652163;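 active means mean inhibition of at least 70% across replicates, with every replicate also reaching that level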
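assay system = human S100A4 monomer with TAMRA-labelled myosin IIA peptide | also added = labelled myosin peptide probe, 5 nM | incubation = 5 min between mix addition and reading | control set = DMSO and TFP controls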
ERAP1 inh: blocks human ERAP1 aminopeptidase activity. Q9NZ08. recombinant ERAP1, Leu-AMC fluorescence, 60 min. inhibition, % at 10.7 µM. 340,000 tested, 0.15% active. AID 652197;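 active means mean replicate inhibition of at least 30%, or all replicates individually reaching that 30% level; inactive means mean below 30% and not every replicate reaching it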;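 further: 0% = neutral control wells and 100% = L-leucinethiol positive control wells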
Target sequence (Q9NZ08 whole entry, looked up): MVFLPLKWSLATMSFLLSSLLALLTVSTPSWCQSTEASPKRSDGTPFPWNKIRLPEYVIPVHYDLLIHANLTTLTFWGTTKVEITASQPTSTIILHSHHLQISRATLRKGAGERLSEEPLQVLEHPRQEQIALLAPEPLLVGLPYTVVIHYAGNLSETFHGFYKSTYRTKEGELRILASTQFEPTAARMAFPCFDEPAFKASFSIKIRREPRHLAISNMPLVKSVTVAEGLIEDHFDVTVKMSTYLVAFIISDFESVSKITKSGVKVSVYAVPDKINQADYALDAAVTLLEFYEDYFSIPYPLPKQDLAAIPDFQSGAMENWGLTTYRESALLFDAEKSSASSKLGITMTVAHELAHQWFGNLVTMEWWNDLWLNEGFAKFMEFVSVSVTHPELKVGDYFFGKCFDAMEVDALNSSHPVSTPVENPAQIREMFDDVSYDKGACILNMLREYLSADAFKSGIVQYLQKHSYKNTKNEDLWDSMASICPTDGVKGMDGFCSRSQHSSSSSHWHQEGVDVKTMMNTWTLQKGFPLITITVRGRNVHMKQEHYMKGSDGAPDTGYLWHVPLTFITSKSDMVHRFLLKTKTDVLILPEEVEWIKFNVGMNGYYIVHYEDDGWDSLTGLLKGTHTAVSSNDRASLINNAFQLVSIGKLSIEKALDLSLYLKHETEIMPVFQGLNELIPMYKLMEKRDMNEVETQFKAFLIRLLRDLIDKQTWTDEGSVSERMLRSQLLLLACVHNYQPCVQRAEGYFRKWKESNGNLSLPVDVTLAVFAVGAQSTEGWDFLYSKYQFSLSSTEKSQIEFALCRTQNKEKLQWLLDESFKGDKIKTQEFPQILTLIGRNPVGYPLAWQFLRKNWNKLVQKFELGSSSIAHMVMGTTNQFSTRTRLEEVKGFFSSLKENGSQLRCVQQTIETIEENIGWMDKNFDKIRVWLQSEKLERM
* = called active by the depositor; ! = not confirmed by another sample.

`COc1cccc(NC(=O)N[C@@H]2CC[C@@H](CC(=O)N3CCCCC3)O[C@@H]2CO)c1` gave DENV2 CPE 1, SIRT5 block 1, S100A4 inh HTS -3 and ERAP1 inh 2.
For CC(C)NC(=O)Nc1ccc2c(c1)C(=O)N([C@@H](C)CO)C[C@@H](C)[C@@H](CN(C)Cc1ccc(C(=O)O)cc1)O2 the results were DENV2 CPE 25*, SIRT5 block -3, S100A4 inh HTS 1 and ERAP1 inh -1.
Cc1noc(C)c1NC(=O)NCC[C@@H]1CC[C@@H](NC(=O)Cc2cccnc2)[C@@H](CO)O1 was read as DENV2 CPE -7 and SIRT5 block 6.
For C[C@@H]1CN([C@@H](C)CO)C(=O)c2cc(NC(=O)Nc3ccc(F)cc3)ccc2O[C@H]1CN(C)Cc1ccccc1 the results were DENV2 CPE 13, SIRT5 block -2, S100A4 inh HTS -51 and ERAP1 inh -3.
Screening CS(=O)(=O)N1C[C@@H]2N[C@H](C1)[C@@H]2c1ccc(-c2ccccc2)cc1 returned DENV2 CPE 100*.
Screening C/C=C/c1cnc2c(c1)C(=O)N([C@H](C)CO)C[C@H](C)[C@H](CN(C)Cc1ccncc1)O2 returned DENV2 CPE -2, SIRT5 block -5, S100A4 inh HTS 2 and ERAP1 inh 1.
Cc1c(C(=O)N2CCCCC2)oc2ccc(Br)cc12 was read as DENV2 CPE 11, SIRT5 block 0, CAL PDZ FP-1 -1, CAL PDZ FP-2 14, S100A4 inh HTS -8 and ERAP1 inh -1.
Screening C[C@H]1CN([C@@H](C)CO)C(=O)CCCn2cc(nn2)CO[C@H]1CN(C)Cc1ccc(-c2ccccc2)cc1 returned DENV2 CPE 1, SIRT5 block -3, S100A4 inh HTS 3 and ERAP1 inh -1.
O=C(CSc1nncn1-c1ccccc1)NC1CCCc2ccccc21 (stereo unspecified) was read as DENV2 CPE 0, SIRT5 block -1, CAL PDZ FP-1 -4, CAL PDZ FP-2 -20, S100A4 inh HTS -5 and ERAP1 inh 5.
`COc1ccc(C(=O)C2CCN(C(=S)NCCc3ccccc3)CC2)cc1` gave DENV2 CPE -2, SIRT5 block 16*, CAL PDZ FP-1 -2, CAL PDZ FP-2 -4, S100A4 inh HTS -8 and ERAP1 inh -1.
Screening C#CCOCCOCCOCCNc1nc(N2CCOCC2)nc(N2CCN(C(=O)[C@H](CCCN=C(N)N)n3cc(C(N)[C@@H](C)CC)nn3)CC2)n1 (stereo partly specified) returned DENV2 CPE 119*, CAL PDZ FP-1 0, CAL PDZ FP-2 -1, S100A4 inh HTS 0 and ERAP1 inh -4.
Cc1noc(C)c1NC(=O)N(C)C[C@@H]1Oc2ccc(NC(=O)Cc3ccccc3)cc2CC(=O)N([C@H](C)CO)C[C@H]1C was read as DENV2 CPE 6, SIRT5 block -4, S100A4 inh HTS 20 and ERAP1 inh 1.
For CCOc1cc(N2CCOCC2)c(OCC)cc1NC(=O)COC(=O)c1ccc([N+](=O)[O-])o1 the results were DENV2 CPE 0, SIRT5 block 0, CAL PDZ FP-1 0, CAL PDZ FP-2 92*, S100A4 inh HTS -12 and ERAP1 inh 0.
`CC(C)(Sc1ccc(CCN(CCCCC2CCCCC2)C(=O)NC2CCCCC2)cc1)C(=O)O` gave DENV2 CPE 2, SIRT5 block 26*, CAL PDZ FP-1 -1, CAL PDZ FP-2 -4, S100A4 inh HTS 0 and ERAP1 inh -1.
`Cc1ccc(S(=O)(=O)N(C)C[C@@H]2OCc3ccccc3-c3c(n(C)c4ccccc34)C(=O)N([C@H](C)CO)C[C@@H]2C)cc1` gave DENV2 CPE -5, SIRT5 block 18*!, S100A4 inh HTS 0 and ERAP1 inh 0.
`O=C(CN1CCN(c2cccc(C(F)(F)F)c2)CC1)N(C1CCCC1)C1CCS(=O)(=O)C1` (stereo unspecified) gave DENV2 CPE 51*, SIRT5 block 0, CAL PDZ FP-1 -1, CAL PDZ FP-2 0, S100A4 inh HTS 1 and ERAP1 inh 2.
Screening CCCNC(=O)C[C@@H]1CC[C@H]2[C@@H](COc3ccc(NC(=O)Nc4ccccc4F)cc3C(=O)N2C)O1 returned DENV2 CPE -1, SIRT5 block -2, S100A4 inh HTS -1 and ERAP1 inh 0.
For COc1cc(/C=C/C(=O)OCC(=O)Nc2cc(S(=O)(=O)N3CCCCC3)ccc2C)ccc1O the results were DENV2 CPE 22*, SIRT5 block 3, CAL PDZ FP-1 1, S100A4 inh HTS -7 and ERAP1 inh 2.
C[C@@H]1CN([C@H](C)CO)C(=O)Cc2cc(NC(=O)C3CC3)ccc2O[C@@H]1CN(C)S(=O)(=O)c1ccc(Cl)cc1 was read as DENV2 CPE -10, SIRT5 block 2, S100A4 inh HTS -17 and ERAP1 inh -2.
Screening CCCN1[C@@H]2c3ccc(-c4ccccc4F)c(=O)n3C[C@H]1[C@H](CO)[C@H]2C(=O)NCc1ccccn1 returned DENV2 CPE -1, SIRT5 block -2, S100A4 inh HTS 8 and ERAP1 inh -5.
CO[C@H]1O[C@H](CO)[C@@H](OC(=O)Nc2ccc3c(c2)OCO3)[C@H](OC(=O)Nc2ccccc2)[C@H]1OC(=O)Nc1ccccc1 was read as DENV2 CPE 0, SIRT5 block -1, S100A4 inh HTS 13 and ERAP1 inh 1.
For Cc1ccc(S(=O)(=O)Nc2ccc3c(c2)C(=O)N([C@@H](C)CO)C[C@@H](C)[C@@H](CN(C)C(=O)Nc2cccc4ccccc24)OCCCC[C@@H](C)O3)cc1 the results were DENV2 CPE -7, SIRT5 block 17*, S100A4 inh HTS 10 and ERAP1 inh 2.
O=C(C1CC1)N1CC[C@H]2[C@H](CO)Nc3ccc(-c4ccc(F)cc4)cc3[C@H]21 was read as DENV2 CPE 3, SIRT5 block -5, S100A4 inh HTS 9 and ERAP1 inh 0.
